Bioassay records as filed in PubChem.
RAM inhibit: inhibitors of the yeast RAM network | inhibition, % at 50 µM | 1.8% of 190,000 active | S. cerevisiae dse1pr::URA3 reporter, 5-FOA growth OD615, 2 d; analog-sensitive cbk1-as2 kinase mutant strain;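 active = inhibition above a set limit, 3 SD over mean compound inhibition, cut at about 8.4% in these data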;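 note: 0% = DMSO-only wells with no growth and 100% = 10 µM 1-NA-PP1 full growth; inhibition rescues growth on 5-FOA so higher OD means more RAM inhibition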
Yeast life ext: extends the lifespan of yeast; S. cerevisiae growth with nicotinamide, OD615; deaD strain in restrictive glucose medium; inhibition of the nicotinamide effect, % at 10 µM; 0.68% of 130,000 active;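 active = inhibition above a set limit, placed 3 SD over the median of all compounds, cut at about 26% in these data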;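 note: 0% = nicotinamide-treated wells and 100% = cells grown without nicotinamide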
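Measured by: optical density (absorbance) at 615 nm; System: modified budding yeast, DeaD strain; Medium: restrictive CSMM-D dextrose medium; Timing: 4 h preincubation then 48 h treatment at 30 °C.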
Yeast growth inh: yeast BB579 growth reduction in restrictive medium. S. cerevisiae BB579 growth, OD615, 48 h. 0.51% of 140,000 active. inhibition, % at 10 µM;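 active = inhibition above a set limit, 3 SD over the mean compound inhibition, cut at about 44% in these data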
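Test system: DeaD yeast strain BB579 / Buffer or medium: restrictive glucose-based CSMM-D medium / Doses: single 10 µM dose / Schedule: 4 h cell preincubation, 48 h compound exposure, 30 °C humidified / Technique: culture absorbance at 615 nm / Controls: amphotericin B positive control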
Cl transport mod: modulates chloride dependent transport by human KCC2. 2.2% of 190,000 active. KCC2 cells, thallium flux FluoZin-2 fluorescence. B-score of Tl+ flux slope (higher = more flux/activation; lower = inhibition) at 10 µM;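 active = thallium flux slope and its plate-corrected score both differing from the plate sample mean at a set confidence after two filtering rounds, in either direction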;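 note: slope of fluorescence scaled to starting intensity during 10 to 20 s after thallium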
WT yeast gro inh: growth inhibition of WT yeast, mitochondrial fusion screen; mitochondrial fusion phenotypic screen, WT strain; inhibition, % at 10 µM; 2.1% of 190,000 active; in the data active = inhibition above about 58%; tested in S. cerevisiae
The depositor's hits bear a star; . = not tested or not shown. In the library only some 5.5% were active in any assay of this set; here they are far more common.

SMILES	RAM inhibit	Yeast life ext	Yeast growth inh	Cl transport mod	WT yeast gro inh
CC12CC3CC(C)(C1)CC(C(=O)NC(=S)N1CCCCC1)(C3)C2	0	-3	-17	10*	77*
COC(=O)c1c(NC(=S)Nc2ccc(CC(=O)O)cc2)sc(C)c1C	10*	4	-15	0	-12
S=c1nc[nH]c2c1[nH]c1ccc(Cl)cc12	.	.	.	-0.085	.
Cc1cc(C)c(S(=O)(=O)N2CCCCC2)c(C)c1N(C)S(=O)(=O)c1ccc(Cl)cc1	3	0	-19	0.35	8
O=C(CSCc1ccco1)Nc1cc(C(F)(F)F)ccc1N1CCOCC1	9.1*	-11	-47	-0.26	3
O=C(C1CCC(Cn2c(=S)[nH]c3ccccc3c2=O)CC1)N1CCN(c2ccccc2)CC1 (configuration not stated)	.	.	.	0.77	.
COC(=O)c1ccc(C)c(NC(=O)c2c(-c3ccccc3)noc2C)c1	2	-12	9	.	1
COc1ccc(C(=O)NC(=S)N(Cc2ccccc2)Cc2ccccc2)cc1	5	-16	11	64*	71
Cc1cccc(Cc2cnc(N3C(=N)SC(c4ccccc4)C3=O)s2)c1 (configuration not stated)	5	5	-22	1.4	26
CC1(C)CC(=O)C(C(=O)Cc2ccccc2[N+](=O)[O-])C(=O)C1	-1	58*	-35	-0.39	10
COc1ccccc1C(=O)NNC(=S)NC(=O)c1sc2ccccc2c1Cl	4	-3	3	20*	-8
c1coc(CNc2nc(-c3cccs3)cs2)c1	5	.	.	0.36	1
CC(C)c1ccccc1NC(=O)C1CN(S(=O)(=O)c2ccccc2)CCN1S(=O)(=O)c1ccccc1 (configuration not stated)	8.6*	2	-29	-2.3	-13
CCOc1ccc(NC(=O)Nc2ccc3c(c2)N(C)C(=O)CS3)cc1	11*	-5	-40	1.5	12
CCCCn1cnc2c(c1=O)c1nc3ccccc3nc1n2Cc1ccc2c(c1)OCO2	.	.	.	-0.61	.
COC(=O)c1ccccc1NC(=O)c1ccc(COc2ccccc2)o1	9.6*	-13	-29	-0.47	30
Cc1cccc(NC(=S)NCC(C)CSc2ccc(Cl)cc2)c1 (configuration not stated)	8.9*	.	.	-2.3	82*
CN1CCN(c2nc(NCCOC34CC5CC(CC(C5)C3)C4)nc(OCC(F)(F)F)n2)CC1	-1	-9	12	0.11	83*
Cc1oc2cc(O)ccc2c(=O)c1N1C(=O)c2ccccc2C1=O	0	-2	-37	0.42	3
O=C(CN1c2ccccc2Sc2ccccc21)NNC(=S)Nc1ccc(Cl)cc1	.	.	.	0.2	.
CCCN(CC(=O)Nc1ccc(Cl)cc1Cl)C(=O)/C=C/c1cc(OC)ccc1OC	11*	-2	-24	0.37	47
CCCn1c(NC(=O)c2ccc(Br)cc2)nc2ccccc21	4	1	-49	1.1	7
CCOC(=O)C1C(=O)C(C(C)=O)C(=O)CC1CC(C)SCC (configuration not stated)	-2	93*	-50	0.89	-13
Cc1ccc2nc(Cl)c(/C=N/NC(=O)c3ccccc3O)cc2c1	3	1	-7	-1.1	62*
NS(=O)(=O)c1ccc(NC(=S)NC2CCCCC2)cc1	0	.	.	3.4	2
SMILES	RAM inhibit	Yeast life ext	Yeast growth inh	Cl transport mod	WT yeast gro inh
Cc1ccc(OC(=O)c2oc3ccc(F)cc3c2C)c(C)c1	4	-13	-43	.	0
CC1(C)Cc2nc3oc4c(=O)n(CC(=O)Nc5ccccc5)cnc4c3cc2CO1	3	5	-23	0.66	10
O=C(Nc1ccc(-c2csc(Nc3cccc(C(F)(F)F)c3)n2)cc1)c1ccccc1	.	.	.	-1	.
O=C(Cc1ccc(-n2c(=O)[nH]c3ccsc3c2=O)cc1)N1CCN(c2ccc(Cl)cc2)CC1	8.4*	3	-26	0.66	0
O=C(/C=C/Sc1ccc(C(F)(F)F)cn1)c1ccccc1	.	.	.	1	.
COCCCNC(=O)[C@H](CSCc1ccccc1)N1Cc2ccccc2C1=O	.	.	.	-2.2	.
O=C(C1=C[C@H](C2CCCCC2)C[C@H](OCc2ccc(CO)cc2)O1)N1CCN(Cc2ccc3c(c2)OCO3)CC1	0	.	.	0.37	70*
CC(C)N(Cc1ccccc1)C(=S)NC1CCCCC1	-1	.	.	-0.8	64*
CCOc1cc(C2NN=C(c3ccc(C)cc3)S2)ccc1O (configuration not stated)	1	-8	-23	41*	13
CC(=O)N(Cc1cc(=O)[nH]c2ccccc12)c1ccccc1	1	-2	-33	.	18
COC(=O)N/N=C(\C)c1ccc(-n2ccnc2)cc1	4	.	.	.	-10
Cc1cccc(NC(=S)N/C(=N/S(=O)(=O)c2ccccc2)c2ccccc2)c1	1	-10	-77	3.5*	26
CN(C)/C=C/c1onc(-c2c(Cl)cccc2Cl)c1C#N	4	.	.	1.2	16
O=C(c1n[nH]c2ccccc12)N1CCN(S(=O)(=O)c2ccc3ccccc3c2)CC1	5	-6	-27	-0.94	77*
COc1cc(N=c2ssnc2Cl)cc(OC)c1	-1	-9	-20	0.15	10
CC(=O)N1CCN(c2ccccc2NC(=O)COc2ccccc2C)CC1	2	.	.	-1.4	2
Cc1ccc(NC(=S)N/N=C/c2c(C)[nH]c3ccccc23)cc1	8	.	.	0.082	96*
O=C(CSc1nc2ccccc2s1)Nc1ccc(N2CCOCC2)c(Cl)c1	5	-7	-40	-0.14	-8
C=CCn1c(C(CCCC)CC(O)COCC(C)C)n[nH]c1=S (configuration not stated)	0	.	.	.	-4
O=C(Nc1ccccc1)NC1(C(=O)NCc2cccs2)CCCCC1	4	-1	-67	.	-5
Cc1[nH]n2c(=O)cc(C(C)(C)C)nc2c1-c1ccccc1	2	-19	-5	.	12
O=C(/C=C/c1ccc(Br)o1)NC(c1ccccc1)c1ccccc1	4	-1	-24	0.72	63*
CCc1ccc(N(CC)C(=O)c2ccc3c(Cl)c4c(nc3c2)CCC4)cc1	3	15	-16	-1	91*
CCOc1ccccc1N1CCN(Cc2cn[nH]c2-c2ccc(F)cc2)CC1	.	.	.	-0.094	.
CCOc1ccc(N2C(=O)CC(Sc3ncccn3)C2=O)cc1 (configuration not stated)	4	-5	-7	0.0091	11
Cc1cc(C(=O)COc2ncnc3sccc23)c(C)n1C	2	35*	-63	.	4
COC(=O)CN1C(c2ccccc2)=Nc2ccc(Cl)cc2C1c1ccccc1 (configuration not stated)	0	-19	-36	-4*	22
Clc1ccc(CNc2nc(CN3CCOCC3)nc3scc(-c4ccccc4)c23)cc1	1	1	-26	-1.1	79*
